Key:
Type in all cases: cell-based
Raji [1] = test: Inhibition of TPA-induced EBV-early antigen activation in human Raji cells at 32 […] after 48 hrs relative to control; design: scale not given: the % may be the effect or the level left; details: human gammaherpesvirus 4
Outline: (§1)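 Raji cells at 10^6 cells/mL were resuspended in RPMI 1640 with 10% FCS. Induction used 4 mM n-butyric acid plus 32 pmol TPA (20 ng/mL), with test compound in DMSO at mol ratios of 10–1000 to TPA. Cells were held 48 h at 37 °C. EA-positive cells were counted blind, at least 500 cells per assay, and expressed as % of the TPA-only control (100%) ± SD.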

Raji [2] = test: Cytotoxicity against human Raji cells at 32 […] after 48 hrs by trypan blue staining method
Outline: (§2)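 Raji cells grown to 10^6 cells/mL, then resuspended in RPMI 1640 with 10% FCS. Medium held 4 mM n-butyric acid, 32 pmol TPA (20 ng/mL in DMSO) and test compound in DMSO. Culture ran 48 h at 37 °C. Viable cells were counted by hemocytometer with Trypan Blue exclusion. At least 60% survival is required for a valid EBV-EA reading.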

Raji [3] = test: Inhibition of TPA-induced EBV-early antigen activation in human Raji cells at 16 […] after 48 hrs relative to control; design: scale not given: the % may be the effect or the level left; details: human gammaherpesvirus 4; outline: as §1
Raji [4] = test: Cytotoxicity against human Raji cells at 16 […] after 48 hrs by trypan blue staining method; outline: as §2
Raji [5] = test: Inhibition of TPA-induced EBV-early antigen activation in human Raji cells at 3.2 […] after 48 hrs relative to control; design: scale not given: the % may be the effect or the level left; details: human gammaherpesvirus 4; outline: as §1
Raji [6] = test: Cytotoxicity against human Raji cells at 3.2 […] after 48 hrs by trypan blue staining method; outline: as §2
Raji [7] = test: Inhibition of TPA-induced EBV-early antigen activation in human Raji cells at 0.32 […] after 48 hrs relative to control; design: scale not given: the % may be the effect or the level left; details: human gammaherpesvirus 4; outline: as §1
Raji [8] = test: Cytotoxicity against human Raji cells at 0.32 […] after 48 hrs by trypan blue staining method; outline: as §2

**Q.** What does the source list for COc1cccc2c(=O)c3ccoc3n(C)c12?
**A.** Activity (Raji [1]): 19.9%; Activity (Raji [2]): 60%; Activity (Raji [3]): 40.5%; Activity (Raji [4]): > 80%; Activity (Raji [5]): 79.5%; Activity (Raji [6]): > 80%; Activity (Raji [7]): 100%; Activity (Raji [8]): > 80%

**Q.** With COc1c2ccoc2nc2c(OC)cccc12 [GAMMA-FAGARINE] as the molecule, how does the Activity (Raji [1]) read?
**A.** The Activity was 15.4%.

**Q.** And the Activity (Raji [2])?
**A.** Its Activity is 60%.

**Q.** What about the Activity (Raji [3]) of the same molecule?
**A.** The Activity was 38.2%.

**Q.** What about the Activity (Raji [4]) of the same molecule?
**A.** The Activity was over 80%.

**Q.** And the Activity (Raji [5])?
**A.** Its Activity is 77.7%.

**Q.** And the Activity (Raji [6])?
**A.** The Activity was over 80%.

**Q.** What about the Activity (Raji [7]) of the same molecule?
**A.** Its Activity is 100%.

**Q.** And the Activity (Raji [8])?
**A.** Its Activity is over 80%.

**Q.** What does the source list for Cn1c2ccccc2c(=O)c2ccoc21 [ISODICTAMNINE]?
**A.** Activity (Raji [1]): 18.4%; Activity (Raji [2]): 60%; Activity (Raji [3]): 40.3%; Activity (Raji [4]): > 80%; Activity (Raji [5]): 72.2%; Activity (Raji [6]): > 80%; Activity (Raji [7]): 100%; Activity (Raji [8]): > 80%

**Q.** How did the Activity (Raji [1]) turn out when CC1=C(/C=C/C(C)=C/C=C/C(C)=C/C=C/C=C(C)/C=C/C=C(C)/C=C/C2=C(C)CCCC2(C)C)C(C)(C)CCC1 [BETA CAROTENE] was run?
**A.** Its Activity is 9.1%.

**Q.** And the Activity (Raji [2])?
**A.** Its Activity is 60%.

**Q.** What about the Activity (Raji [4]) of the same molecule?
**A.** Its Activity is over 80%.

**Q.** What about the Activity (Raji [6]) of the same molecule?
**A.** The Activity was over 80%.

**Q.** What about the Activity (Raji [7]) of the same molecule?
**A.** Its Activity is 100%.

**Q.** And the Activity (Raji [8])?
**A.** The Activity was over 80%.

**Q.** With COc1cc2c(c(O)c1OC)c(=O)c1ccccc1n2C [ARBORININE] as the molecule, how does the Activity (Raji [1]) read?
**A.** The Activity was 2.7%.

**Q.** What about the Activity (Raji [2]) of the same molecule?
**A.** Its Activity is 60%.

**Q.** And the Activity (Raji [3])?
**A.** Its Activity is 39.6%.

**Q.** What about the Activity (Raji [4]) of the same molecule?
**A.** The Activity was over 80%.

**Q.** And the Activity (Raji [5])?
**A.** Its Activity is 74.3%.

**Q.** What about the Activity (Raji [6]) of the same molecule?
**A.** Its Activity is over 80%.

**Q.** What about the Activity (Raji [7]) of the same molecule?
**A.** Its Activity is 95.6%.

**Q.** What about the Activity (Raji [8]) of the same molecule?
**A.** Its Activity is over 80%.

**Q.** Which Activity (Raji [1]) does the source give for Cc1cc2c(cc1O)[nH]c1ccc3c(c12)C=CC(C)(C)O3 [GLYCOBORININE] here?
**A.** Its Activity is 17.4%.

**Q.** And the Activity (Raji [2])?
**A.** Its Activity is 60%.

**Q.** And the Activity (Raji [3])?
**A.** Its Activity is 49.1%.

**Q.** And the Activity (Raji [4])?
**A.** The Activity was over 80%.

**Q.** And the Activity (Raji [5])?
**A.** Its Activity is 73.7%.

**Q.** What about the Activity (Raji [6]) of the same molecule?
**A.** The Activity was over 80%.

**Q.** And the Activity (Raji [7])?
**A.** Its Activity is 100%.

**Q.** And the Activity (Raji [8])?
**A.** The Activity was over 80%.

**Q.** COc1ccc2[nH]c3cc(OC)c(C)cc3c2c1 [GLYCOZOLIDINE] was tested. Which Activity (Raji [1]) did it give?
**A.** The Activity was 24.3%.

**Q.** What about the Activity (Raji [2]) of the same molecule?
**A.** The Activity was 60%.

**Q.** And the Activity (Raji [3])?
**A.** Its Activity is 51.3%.

**Q.** What about the Activity (Raji [4]) of the same molecule?
**A.** The Activity was over 80%.

**Q.** And the Activity (Raji [5])?
**A.** Its Activity is 76%.

**Q.** And the Activity (Raji [6])?
**A.** Its Activity is over 80%.

**Q.** And the Activity (Raji [7])?
**A.** Its Activity is 100%.

**Q.** What about the Activity (Raji [8]) of the same molecule?
**A.** The Activity was over 80%.

**Q.** For COc1ccc2[nH]c3cc(O)c(C)cc3c2c1CC=C(C)C [GLYBOMINE B], which Activity (Raji [1]) is on record?
**A.** The Activity was 15.3%.

**Q.** What about the Activity (Raji [2]) of the same molecule?
**A.** Its Activity is 60%.

**Q.** What about the Activity (Raji [3]) of the same molecule?
**A.** Its Activity is 46.7%.

**Q.** What about the Activity (Raji [4]) of the same molecule?
**A.** Its Activity is over 80%.

**Q.** What about the Activity (Raji [5]) of the same molecule?
**A.** Its Activity is 68.7%.

**Q.** And the Activity (Raji [6])?
**A.** The Activity was over 80%.

**Q.** What about the Activity (Raji [7]) of the same molecule?
**A.** Its Activity is 96.4%.

**Q.** And the Activity (Raji [8])?
**A.** The Activity was over 80%.

**Q.** For Cn1c(Cc2ccccc2)nc(=O)c2ccccc21 [ARBORINE], which Activity (Raji [1]) is on record?
**A.** Its Activity is 12.7%.

**Q.** And the Activity (Raji [2])?
**A.** Its Activity is 60%.

**Q.** What about the Activity (Raji [3]) of the same molecule?
**A.** The Activity was 40.4%.

**Q.** What about the Activity (Raji [4]) of the same molecule?
**A.** Its Activity is over 80%.

**Q.** And the Activity (Raji [5])?
**A.** The Activity was 75.6%.

**Q.** What about the Activity (Raji [6]) of the same molecule?
**A.** Its Activity is over 80%.

**Q.** And the Activity (Raji [7])?
**A.** The Activity was 100%.

**Q.** What about the Activity (Raji [8]) of the same molecule?
**A.** The Activity was over 80%.

**Q.** What does the source list for CC(C)=CCc1c(O)ccc2[nH]c3cc(O)c(C)cc3c12 [GLYBOMINE C]?
**A.** Activity (Raji [1]): 13.4%; Activity (Raji [2]): 60%; Activity (Raji [3]): 45.6%; Activity (Raji [4]): > 80%; Activity (Raji [5]): 68.9%; Activity (Raji [6]): > 80%; Activity (Raji [7]): 94.6%; Activity (Raji [8]): > 80%

Source: ChEMBL document CHEMBL1148222, “Chemical constituents of Glycosmis arborea: three new carbazole alkaloids and their biological activity” (J Nat Prod, 2004)
